Inhibition and fold change (FC) data for three compounds are collected here from ChEMBL document CHEMBL5653631, “A Potent and Selective ULK1 Inhibitor Suppresses Autophagy and Sensitizes Cancer Cells to Nutrient Stress” (iScience, 2018).

The structures appear in SMILES notation.

For assay [1], the target named is Interleukin-1 receptor-associated kinase 1 (Homo sapiens) (UniProt P51617). Nature of the assay: Inhibition of human recombinant IRAK1 at 40 nM in presence of ATP by radiometric assay relative to control.
The target in assay [2] is T1, Testis-specific serine/threonine-protein kinase 1 (Homo sapiens) (UniProt Q9BXA7).
T1 sequence (whole entry): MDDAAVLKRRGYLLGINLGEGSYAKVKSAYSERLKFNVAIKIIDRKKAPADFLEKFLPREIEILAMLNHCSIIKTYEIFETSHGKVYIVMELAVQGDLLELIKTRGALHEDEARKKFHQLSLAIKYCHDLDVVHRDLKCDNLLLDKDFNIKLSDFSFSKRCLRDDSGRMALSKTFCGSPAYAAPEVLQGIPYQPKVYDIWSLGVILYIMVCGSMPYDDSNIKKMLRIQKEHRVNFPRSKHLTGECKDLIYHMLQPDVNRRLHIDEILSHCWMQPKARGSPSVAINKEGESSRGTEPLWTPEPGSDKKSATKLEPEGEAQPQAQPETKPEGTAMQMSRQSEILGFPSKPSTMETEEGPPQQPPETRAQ
As to the kind of experiment: Inhibition of human recombinant TSSK1 at 40 nM in presence of ATP by radiometric assay relative to control.

Assay [3] concerns the target Protein kinase C alpha type (Homo sapiens) (UniProt P17252). As to the kind of experiment: Inhibition of human recombinant PKCa at 500 nM related to control ULK1.
Assay [4] has as its target Serine/threonine-protein kinase tousled-like 2 (Homo sapiens) (UniProt Q86UE8). Nature of the assay: Inhibition of human recombinant TLK2 at 500 nM related to control ULK1.
Assay [5] has as its target T2, Bone morphogenetic protein receptor type-2 (Homo sapiens) (UniProt Q13873).
T2 sequence (whole entry): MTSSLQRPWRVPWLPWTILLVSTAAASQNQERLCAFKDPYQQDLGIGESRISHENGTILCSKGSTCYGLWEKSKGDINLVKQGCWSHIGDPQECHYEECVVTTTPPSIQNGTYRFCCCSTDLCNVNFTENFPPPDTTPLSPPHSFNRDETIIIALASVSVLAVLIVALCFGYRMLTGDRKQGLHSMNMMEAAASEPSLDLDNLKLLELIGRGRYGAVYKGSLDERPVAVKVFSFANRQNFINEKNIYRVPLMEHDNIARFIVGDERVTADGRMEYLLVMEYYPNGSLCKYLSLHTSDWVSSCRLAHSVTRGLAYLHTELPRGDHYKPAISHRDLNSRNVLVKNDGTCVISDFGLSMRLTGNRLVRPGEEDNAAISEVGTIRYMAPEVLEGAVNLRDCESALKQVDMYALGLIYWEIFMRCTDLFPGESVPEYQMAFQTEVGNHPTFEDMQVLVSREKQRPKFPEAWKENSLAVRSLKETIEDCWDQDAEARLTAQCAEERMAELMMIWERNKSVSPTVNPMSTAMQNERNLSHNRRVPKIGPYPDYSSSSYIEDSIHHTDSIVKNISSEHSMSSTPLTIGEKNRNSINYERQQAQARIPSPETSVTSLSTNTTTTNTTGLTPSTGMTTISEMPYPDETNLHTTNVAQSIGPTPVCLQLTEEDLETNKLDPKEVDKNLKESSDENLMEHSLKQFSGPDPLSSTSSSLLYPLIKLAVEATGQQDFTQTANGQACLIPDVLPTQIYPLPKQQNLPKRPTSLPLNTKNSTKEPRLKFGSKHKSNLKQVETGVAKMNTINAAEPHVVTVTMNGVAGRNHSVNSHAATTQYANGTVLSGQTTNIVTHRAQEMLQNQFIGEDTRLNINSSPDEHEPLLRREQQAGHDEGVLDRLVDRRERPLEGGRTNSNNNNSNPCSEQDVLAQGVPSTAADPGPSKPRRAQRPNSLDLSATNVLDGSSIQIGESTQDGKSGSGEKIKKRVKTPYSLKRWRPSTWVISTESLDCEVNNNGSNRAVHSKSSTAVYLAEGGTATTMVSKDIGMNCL
As to the kind of experiment: Inhibition of human recombinant BMPR2 at 500 nM in presence of ATP by radiometric assay relative to control. In a few lines:
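Part of a radiometric in vitro activity panel of 327 recombinant human kinases. Each kinase was tested in duplicate at one inhibitor concentration. Activity remaining was expressed as a percentage of the vehicle control, and percent inhibition was taken as 100 minus that value.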

In assay [6] the target is Serine/threonine-protein kinase WNK2 (Homo sapiens) (UniProt Q9Y3S1). As to the kind of experiment: Inhibition of human recombinant Wnk2 at 500 nM related to control ULK1.
Assay [7] has as its target Platelet-derived growth factor receptor beta (Homo sapiens) (UniProt P09619). Nature of the assay: Inhibition of human recombinant PDGFRb at 500 nM related to control ULK1.
Assay [8] deals with Serine/threonine-protein kinase 35 (Homo sapiens) (UniProt Q8TDR2). As to the kind of experiment: Inhibition of human recombinant CLIK1 at 500 nM related to control ULK1.
Assay [9] addresses cAMP-dependent protein kinase catalytic subunit beta (Homo sapiens) (UniProt P22694). Nature of the assay: Inhibition of human recombinant PKACbeta at 500 nM related to control ULK1.
For assay [10], the target named is Serine/threonine-protein kinase PAK 3 (Homo sapiens) (UniProt O75914). Nature of the assay: Inhibition of human recombinant PAK3 at 500 nM related to control ULK1.
For assay [11], the target named is Serine/threonine-protein kinase PAK 1 (Homo sapiens) (UniProt Q13153). As to the kind of experiment: Inhibition of human recombinant PAK1 at 15 nM related to control ULK1.
In assay [12] the target is Serine/threonine-protein kinase MRCK alpha (Homo sapiens) (UniProt Q5VT25). As to the kind of experiment: Inhibition of human recombinant MRCKa at 15 nM related to control ULK1.
Assay [13] deals with Serine/threonine-protein kinase MARK1 (Homo sapiens) (UniProt Q9P0L2). As to the kind of experiment: Inhibition of human recombinant MARK1 at 15 nM related to control ULK1.
The target of assay [14] is Serine/threonine-protein kinase SIK3 (Homo sapiens) (UniProt Q9Y2K2). As to the kind of experiment: Inhibition of human recombinant QSK at 15 nM in presence of ATP by radiometric assay relative to control.
In assay [15] the test system is G protein-coupled receptor kinase 7 (Homo sapiens). Nature of the assay: Inhibition of human recombinant GPRK7 at 15 nM in presence of ATP by radiometric assay relative to control.
Assay [16] addresses Casein kinase II subunit alpha' (Homo sapiens) (UniProt P19784). As to the kind of experiment: Inhibition of human recombinant CK2a2 at 15 nM in presence of ATP by radiometric assay relative to control.

Chain of Platelet-derived growth factor receptor beta (Homo sapiens) (P09619 whole entry): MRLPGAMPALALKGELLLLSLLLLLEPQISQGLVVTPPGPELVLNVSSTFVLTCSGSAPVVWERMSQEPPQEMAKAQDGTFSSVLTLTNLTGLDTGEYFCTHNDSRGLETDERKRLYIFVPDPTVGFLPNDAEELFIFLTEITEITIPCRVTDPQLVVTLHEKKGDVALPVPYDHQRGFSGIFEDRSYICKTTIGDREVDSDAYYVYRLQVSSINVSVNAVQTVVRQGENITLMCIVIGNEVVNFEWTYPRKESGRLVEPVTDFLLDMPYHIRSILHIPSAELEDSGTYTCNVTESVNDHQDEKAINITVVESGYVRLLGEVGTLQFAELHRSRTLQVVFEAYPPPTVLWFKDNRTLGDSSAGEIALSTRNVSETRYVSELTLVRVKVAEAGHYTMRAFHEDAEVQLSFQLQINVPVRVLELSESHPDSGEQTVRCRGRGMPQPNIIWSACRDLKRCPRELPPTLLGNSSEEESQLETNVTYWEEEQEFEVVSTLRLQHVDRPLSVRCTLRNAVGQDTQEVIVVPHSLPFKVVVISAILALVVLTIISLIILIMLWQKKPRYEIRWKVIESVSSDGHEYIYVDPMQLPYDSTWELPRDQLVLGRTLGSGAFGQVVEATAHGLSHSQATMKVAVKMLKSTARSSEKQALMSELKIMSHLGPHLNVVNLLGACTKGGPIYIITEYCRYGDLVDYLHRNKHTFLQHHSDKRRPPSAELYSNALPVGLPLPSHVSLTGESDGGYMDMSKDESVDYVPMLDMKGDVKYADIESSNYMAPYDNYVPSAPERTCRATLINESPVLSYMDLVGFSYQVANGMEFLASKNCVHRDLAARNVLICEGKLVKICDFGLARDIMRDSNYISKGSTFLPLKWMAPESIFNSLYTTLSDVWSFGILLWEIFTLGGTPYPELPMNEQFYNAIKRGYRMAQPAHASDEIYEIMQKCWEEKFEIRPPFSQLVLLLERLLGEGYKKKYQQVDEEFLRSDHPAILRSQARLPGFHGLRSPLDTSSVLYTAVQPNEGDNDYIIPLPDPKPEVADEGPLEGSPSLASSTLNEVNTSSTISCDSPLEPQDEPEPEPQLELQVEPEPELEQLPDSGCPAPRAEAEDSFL
Chain of Serine/threonine-protein kinase SIK3 (Homo sapiens) (Q9Y2K2 whole entry, looked up): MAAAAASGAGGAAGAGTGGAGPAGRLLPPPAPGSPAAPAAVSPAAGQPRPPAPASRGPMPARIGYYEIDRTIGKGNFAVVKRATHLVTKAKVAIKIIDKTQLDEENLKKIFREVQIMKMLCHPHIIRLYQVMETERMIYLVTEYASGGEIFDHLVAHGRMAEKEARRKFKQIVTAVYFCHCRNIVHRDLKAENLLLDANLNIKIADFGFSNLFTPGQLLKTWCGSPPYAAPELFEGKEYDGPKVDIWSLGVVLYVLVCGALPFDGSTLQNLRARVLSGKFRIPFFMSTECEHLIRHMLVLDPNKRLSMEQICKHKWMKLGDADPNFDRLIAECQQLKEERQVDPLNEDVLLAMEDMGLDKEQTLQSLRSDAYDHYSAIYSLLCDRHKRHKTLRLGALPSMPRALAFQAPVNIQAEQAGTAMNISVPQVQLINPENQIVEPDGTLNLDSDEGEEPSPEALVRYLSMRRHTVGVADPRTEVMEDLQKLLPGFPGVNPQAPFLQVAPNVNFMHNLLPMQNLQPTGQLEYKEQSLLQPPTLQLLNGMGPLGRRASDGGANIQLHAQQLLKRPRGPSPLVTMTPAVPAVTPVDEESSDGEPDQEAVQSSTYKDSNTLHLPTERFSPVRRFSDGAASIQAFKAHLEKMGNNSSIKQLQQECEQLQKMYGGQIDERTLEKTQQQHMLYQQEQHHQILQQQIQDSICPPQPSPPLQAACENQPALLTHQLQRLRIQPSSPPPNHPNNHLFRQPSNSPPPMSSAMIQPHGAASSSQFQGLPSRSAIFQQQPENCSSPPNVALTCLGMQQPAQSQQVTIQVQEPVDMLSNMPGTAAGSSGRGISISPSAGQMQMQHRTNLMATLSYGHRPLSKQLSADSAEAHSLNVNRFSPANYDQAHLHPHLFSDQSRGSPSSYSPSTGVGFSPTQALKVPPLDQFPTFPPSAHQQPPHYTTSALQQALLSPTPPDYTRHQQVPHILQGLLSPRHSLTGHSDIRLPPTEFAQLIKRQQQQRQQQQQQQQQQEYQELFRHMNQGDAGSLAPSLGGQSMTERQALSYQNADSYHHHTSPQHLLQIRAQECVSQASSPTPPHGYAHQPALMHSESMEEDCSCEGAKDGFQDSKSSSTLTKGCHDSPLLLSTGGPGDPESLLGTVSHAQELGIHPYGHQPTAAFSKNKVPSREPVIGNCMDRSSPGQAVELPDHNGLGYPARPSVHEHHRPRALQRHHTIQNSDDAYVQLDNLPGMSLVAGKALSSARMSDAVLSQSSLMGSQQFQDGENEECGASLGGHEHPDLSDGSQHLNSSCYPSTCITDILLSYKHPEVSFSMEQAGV
Chain of Serine/threonine-protein kinase PAK 3 (Homo sapiens) (O75914 whole entry, looked up): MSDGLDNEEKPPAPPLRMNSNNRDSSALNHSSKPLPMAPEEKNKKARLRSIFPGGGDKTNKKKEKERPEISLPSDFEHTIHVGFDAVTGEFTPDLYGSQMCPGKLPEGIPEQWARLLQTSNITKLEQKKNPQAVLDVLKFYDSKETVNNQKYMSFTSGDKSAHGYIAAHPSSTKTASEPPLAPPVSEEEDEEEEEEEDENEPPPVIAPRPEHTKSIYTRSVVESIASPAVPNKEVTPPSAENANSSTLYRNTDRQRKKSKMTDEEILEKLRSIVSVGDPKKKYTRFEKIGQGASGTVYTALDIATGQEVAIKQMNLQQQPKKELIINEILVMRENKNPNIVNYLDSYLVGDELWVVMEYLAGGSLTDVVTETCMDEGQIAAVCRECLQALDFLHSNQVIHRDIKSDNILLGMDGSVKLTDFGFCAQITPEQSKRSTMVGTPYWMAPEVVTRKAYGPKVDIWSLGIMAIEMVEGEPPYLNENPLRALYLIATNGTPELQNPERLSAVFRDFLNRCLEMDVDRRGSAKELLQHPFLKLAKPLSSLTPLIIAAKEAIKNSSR
Chain of Serine/threonine-protein kinase MRCK alpha (Homo sapiens) (Q5VT25 whole entry): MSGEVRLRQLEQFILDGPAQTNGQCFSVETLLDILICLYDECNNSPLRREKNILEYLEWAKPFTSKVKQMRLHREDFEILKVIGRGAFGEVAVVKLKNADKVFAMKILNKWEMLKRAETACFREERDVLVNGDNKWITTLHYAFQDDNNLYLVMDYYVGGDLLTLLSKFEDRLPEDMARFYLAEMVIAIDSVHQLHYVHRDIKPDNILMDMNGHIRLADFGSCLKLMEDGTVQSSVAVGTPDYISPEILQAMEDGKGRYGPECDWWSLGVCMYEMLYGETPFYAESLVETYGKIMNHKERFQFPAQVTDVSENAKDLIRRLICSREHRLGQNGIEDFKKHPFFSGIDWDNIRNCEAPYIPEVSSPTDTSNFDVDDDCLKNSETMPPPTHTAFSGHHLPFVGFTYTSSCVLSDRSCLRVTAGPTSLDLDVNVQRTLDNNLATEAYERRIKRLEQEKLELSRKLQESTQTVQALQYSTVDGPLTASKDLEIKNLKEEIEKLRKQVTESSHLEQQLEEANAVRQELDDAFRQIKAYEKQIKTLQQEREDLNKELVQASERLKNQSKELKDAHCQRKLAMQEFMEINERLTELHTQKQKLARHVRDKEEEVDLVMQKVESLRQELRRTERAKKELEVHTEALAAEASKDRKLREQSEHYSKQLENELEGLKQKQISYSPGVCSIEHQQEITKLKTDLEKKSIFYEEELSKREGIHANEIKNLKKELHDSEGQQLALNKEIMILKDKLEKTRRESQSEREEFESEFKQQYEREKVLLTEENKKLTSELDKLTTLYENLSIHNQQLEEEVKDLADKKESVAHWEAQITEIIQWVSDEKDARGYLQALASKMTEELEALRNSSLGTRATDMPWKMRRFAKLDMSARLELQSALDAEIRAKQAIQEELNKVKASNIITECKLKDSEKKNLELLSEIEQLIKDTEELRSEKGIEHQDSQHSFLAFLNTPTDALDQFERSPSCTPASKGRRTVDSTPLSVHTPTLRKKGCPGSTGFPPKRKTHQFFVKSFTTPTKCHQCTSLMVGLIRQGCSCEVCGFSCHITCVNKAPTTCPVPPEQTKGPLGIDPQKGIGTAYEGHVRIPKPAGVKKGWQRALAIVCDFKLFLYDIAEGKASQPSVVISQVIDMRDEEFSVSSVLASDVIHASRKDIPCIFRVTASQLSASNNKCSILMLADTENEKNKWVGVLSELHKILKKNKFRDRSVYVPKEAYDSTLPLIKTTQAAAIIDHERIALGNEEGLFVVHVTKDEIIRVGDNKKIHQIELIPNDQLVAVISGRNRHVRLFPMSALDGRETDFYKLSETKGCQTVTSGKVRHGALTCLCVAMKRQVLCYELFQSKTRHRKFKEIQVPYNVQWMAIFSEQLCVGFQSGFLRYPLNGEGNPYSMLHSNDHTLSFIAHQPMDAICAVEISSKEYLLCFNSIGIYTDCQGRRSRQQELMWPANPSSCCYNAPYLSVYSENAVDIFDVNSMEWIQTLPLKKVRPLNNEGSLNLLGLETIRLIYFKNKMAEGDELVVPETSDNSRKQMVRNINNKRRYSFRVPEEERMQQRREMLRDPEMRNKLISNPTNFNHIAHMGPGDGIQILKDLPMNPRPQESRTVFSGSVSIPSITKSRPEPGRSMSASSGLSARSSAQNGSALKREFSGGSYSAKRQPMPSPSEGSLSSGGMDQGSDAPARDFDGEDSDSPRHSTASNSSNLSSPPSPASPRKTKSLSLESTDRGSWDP
Chain of Casein kinase II subunit alpha' (Homo sapiens) (P19784 whole entry, looked up): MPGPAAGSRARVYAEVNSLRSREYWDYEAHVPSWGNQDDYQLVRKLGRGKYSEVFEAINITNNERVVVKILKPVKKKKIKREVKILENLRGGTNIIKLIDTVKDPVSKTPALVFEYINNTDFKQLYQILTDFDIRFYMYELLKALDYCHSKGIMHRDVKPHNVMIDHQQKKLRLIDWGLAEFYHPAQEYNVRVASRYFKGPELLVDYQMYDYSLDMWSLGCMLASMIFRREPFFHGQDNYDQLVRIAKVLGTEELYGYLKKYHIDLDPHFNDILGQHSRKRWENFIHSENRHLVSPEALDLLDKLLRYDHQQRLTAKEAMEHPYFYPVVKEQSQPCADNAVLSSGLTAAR

Consider `O=C(N[C@@H](C1CC1)C(F)(F)F)c1cc(-c2cnn3cc(-c4ccc(F)cc4)cnc23)cs1`, for which the inhibition in [1] was 7%; in assay [2] it was 0%.

For `CNC(=O)c1ccccc1Oc1nc(Nc2cc(OC)c(OC)c(OC)c2)ncc1Br`, the fold change (FC) in assay [3] was found to be 0; in [4] it was 0; in assay [6], 0.01; in assay [7], 0; in assay [8], 0.04; in assay [9], 0. Besides, the fold change (FC) in assay [10] was 0.12. In addition, the inhibition in assay [5] was found to be 0%.

As for `CC(C)[C@H](NC(=O)c1cc(-c2cnn3cc(-c4ccc(OCCN5CCCCC5)cc4)cnc23)cs1)C(F)(F)F`, the fold change (FC) in [11] is 0; in assay [12], 0.13; in assay [13] it was 0.61. The values for the inhibition in assay [14], in assay [15] and in assay [16] were 86%, 0% and 5%, respectively.
